Data published in ChEMBL document CHEMBL4011604, “Bishomoisoprenoid triazole bisphosphonates as inhibitors of geranylgeranyl diphosphate synthase” (Bioorg Med Chem, 2017).
Activity calls are given as the source filed them. No cut-off for these calls is given here.

How the values were obtained:
Homo sapiens [1] = species on record: Homo sapiens; assay: Inhibition of Rab GGTase2 in human RPMI8226 cells assessed as decrease in Rab GTPase geranylgeranylation by measuring accumulation of intracellular lambda light chain at 0.1 to 50 uM after 48 hrs by ELISA; assay type: cell-based
How it was run: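 Intracellular lambda light chain in RPMI-8226 cells after 48 h incubation with compounds (lovastatin 10 μM positive control). Quantified by human lambda light chain ELISA on whole-cell lysate and normalised to BCA total protein. Results given as percent of untreated control, mean + SD, n=3. Significance by unpaired two-tailed t-test, p < 0.05.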

[2] = target: T1, Farnesyl pyrophosphate synthase (Homo sapiens, UniProt P14324); assay: Inhibition of recombinant FDPS (unknown origin) using GPP as substrate pretreated for 10 mins followed by substrate addition after 30 mins in presence of [14C]-IPP by liquid scintillation counting method
T1 sequence (P14324 whole entry): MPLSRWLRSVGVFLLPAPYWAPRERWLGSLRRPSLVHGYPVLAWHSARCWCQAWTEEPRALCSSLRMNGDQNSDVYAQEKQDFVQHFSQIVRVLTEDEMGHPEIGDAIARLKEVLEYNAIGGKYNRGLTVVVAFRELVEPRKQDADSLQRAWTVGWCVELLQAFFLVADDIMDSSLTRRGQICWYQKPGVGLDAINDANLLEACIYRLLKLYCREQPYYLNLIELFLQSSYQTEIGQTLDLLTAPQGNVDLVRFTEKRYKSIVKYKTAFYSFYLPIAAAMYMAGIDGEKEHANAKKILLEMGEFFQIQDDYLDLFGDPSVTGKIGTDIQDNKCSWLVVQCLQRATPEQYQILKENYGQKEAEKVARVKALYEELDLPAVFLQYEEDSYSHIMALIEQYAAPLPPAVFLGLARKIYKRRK
How it was run: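 Recombinant FDPS assayed by a previously described method, each concentration in duplicate, three independent experiments. IC50 derived from concentration-response curves by Chou–Talalay median-effect analysis.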

[3] = Inhibition of recombinant rat FTase using FDP as substrate measured after 1 hr by dansyl-GCVLS dye based fluorescence assay
How it was run: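 Recombinant FTase 18 nM started reactions in 50 mM HEPPSO, 5 mM TCEP-HCl, 5 mM MgCl2 with 10 μM FDP and 5 μM dansyl-GCVLS, 30 °C for 1 h, with or without compound. Peptide prenylation followed as rise in dansyl fluorescence (ex 340 / em 520 nm) over time. IC50 by Chou–Talalay analysis.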

[4] = target: T2, Geranylgeranyl transferase type I (Homo sapiens) (UniProt P49354+P53609); assay: Inhibition of GGTase1 in human RPMI8226 cells assessed as decrease in Rap1a geranylgeranylation at 0.1 to 50 uM after 48 hrs by Western blot method; assay type: cell-based
How it was run: (§1)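 RPMI-8226 myeloma cells exposed 48 h to test compounds over a range of concentrations, lovastatin 10 μM as positive control. Whole-cell RIPA lysates with protease/phosphatase inhibitors, protein by BCA; equal protein run on SDS-PAGE and immunoblotted with antibody recognising only unmodified Rap1a, β-tubulin as loading control, HRP secondary with ECL detection.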

[5] = target: geranylgeranyltransferase type-I (Rattus norvegicus, UniProt P53610+Q04631); assay: Inhibition of recombinant rat GGTase1 expressed in Escherichia coli using GGDP as substrate measured after 2 hrs by dansyl-GCVLS dye based fluorescence assay
How it was run: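 Recombinant GGTase I 24 nM added to 50 mM HEPPSO, 5 mM TCEP-HCl containing 10 μM GGDP and 5 μM dansyl-GCVLS. Incubated 2 h at 30 °C with or without compound, with prenylation tracked as dansyl fluorescence increase (ex 340 / em 520 nm) over time. IC50 from Chou–Talalay curve fitting.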

Homo sapiens [6] = species on record: Homo sapiens; assay: Inhibition of Rab GGTase2 in human RPMI8226 cells assessed as decrease in Rab6 geranylgeranylation at 5 to 50 uM after 48 hrs by western blot analysis; assay type: cell-based
How it was run: (§2)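 Membrane-bound Rab6 measured in RPMI-8226 cells treated 48 h (lovastatin 10 μM positive control). Cells lysed with Triton X-114 and the detergent (membrane) fraction immunoblotted for Rab6, with calnexin as loading control. Densitometry gives Rab6/calnexin relative to untreated cells.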

[7] = target: T3, Geranylgeranyl pyrophosphate synthase (Homo sapiens, UniProt O95749); assay: Inhibition of recombinant GGDPS (unknown origin) using FPP as substrate pretreated for 10 mins followed by substrate addition after 30 mins in presence of [14C]-IPP by liquid scintillation counting analysis
T3 sequence (O95749 whole entry): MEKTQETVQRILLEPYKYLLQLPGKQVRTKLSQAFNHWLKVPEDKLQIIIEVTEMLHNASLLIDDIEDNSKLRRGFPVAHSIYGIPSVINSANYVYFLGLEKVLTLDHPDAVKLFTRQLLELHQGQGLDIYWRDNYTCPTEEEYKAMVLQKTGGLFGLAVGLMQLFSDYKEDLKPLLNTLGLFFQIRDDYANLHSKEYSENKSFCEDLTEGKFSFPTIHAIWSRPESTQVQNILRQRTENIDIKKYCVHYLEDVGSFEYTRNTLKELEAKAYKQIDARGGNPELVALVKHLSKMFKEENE
How it was run: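 Recombinant GGDPS from a commercial source; compounds tested in duplicate at multiple concentrations, three independent experiments. IC50 values from concentration-response curves by Chou–Talalay median-effect analysis.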

Homo sapiens [8] = species on record: Homo sapiens; assay: Inhibition of Rab GGTase2 in human RPMI8226 cells assessed as decrease in Rab6 geranylgeranylation after 48 hrs by western blot analysis; assay type: cell-based
How it was run: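 RPMI-8226 cells, 48 h with varying compound concentrations, lovastatin 10 μM as control. Cells lysed with Triton X-114; detergent (membrane) fraction immunoblotted for Rab6 with calnexin loading control. Rab6 band densitometry normalised to calnexin, then to untreated cells (relative intensity).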

Homo sapiens [9] = species on record: Homo sapiens; assay: Inhibition of Rab GGTase2 in human RPMI8226 cells assessed as decrease in Rab GTPase geranylgeranylation by measuring accumulation of intracellular lambda light chain after 48 hrs by ELISA; assay type: cell-based
How it was run: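 RPMI-8226 cells treated 48 h with varying compound concentrations (lovastatin 10 μM control). Intracellular lambda light chain in whole-cell lysate quantified by human lambda ELISA, normalised to total protein (BCA), expressed as percent of untreated control; mean + SD, n=3; unpaired two-tailed t-test, p < 0.05.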

[10] = target: T2, Geranylgeranyl transferase type I (Homo sapiens); assay: Inhibition of GGTase1 in human RPMI8226 cells assessed as decrease in Rap1a geranylgeranylation after 48 hrs by Western blot method; assay type: cell-based
How it was run: as §1, with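 “varying compound” for “test compounds over a range of”, “Whole-cell lysate made in” for “Whole-cell”, “buffer” for “lysates”, “SDS-PAGE, blotted to PVDF, probed” for “SDS-PAGE and immunoblotted”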

[11] = target: T2, Geranylgeranyl transferase type I (Homo sapiens); assay: Inhibition of GGTase1 in human RPMI8226 cells assessed as decrease in Rap1a geranylgeranylation at 0.5 uM after 48 hrs by Western blot method; assay type: cell-based; how it was run: as §1
Homo sapiens [12] = species on record: Homo sapiens; assay: Inhibition of Rab GGTase2 in human RPMI8226 cells assessed as disruption of Rab6 geranylgeranylation at 1 to 10 uM after 48 hrs by western blot analysis; assay type: cell-based; how it was run: as §2

IC50 [2]	IC50 [3]	inhibition [4]	IC50 [5]	inhibition [11]	Compound	inhibition (Homo sapiens [1])	inhibition (Homo sapiens [6])	IC50 [7]	INH (Homo sapiens [8])	INH (Homo sapiens [9])	INH [10]	inhibition (Homo sapiens [12])
33.3 µM	> 100 µM	Active	> 100 µM		CC(C)=CCC/C(C)=C/CCCn1cc(CC(P(=O)(O)O)P(=O)(O)O)nn1	Active	Active					
> 100 µM	> 100 µM	Active	> 100 µM		CC(C)=CCCCn1cc(CC(P(=O)(O)O)P(=O)(O)O)nn1	Active	Active	3.6 µM				
					CC(C)=CCC/C(C)=C/CCn1cc(CC(P(=O)(O)O)P(=O)(O)O)nn1			0.17 µM	0.09 µM	0.09 µM	0.09 µM	
29.8 µM	> 100 µM		> 100 µM	Active	CC(C)=CCC/C(C)=C\CCCn1cc(CC(P(=O)(O)O)P(=O)(O)O)nn1	Active						Active
